# Assay results gathered from unrelated publications.
# Compare with care: the assays were run in different laboratories.
# Effect on: binding
# PIK3CG: Phosphatidylinositol 4,5-bisphosphate 3-kinase catalytic subunit gamma isoform (PIK3CG, Homo sapiens, UniProt P48736)
# tspO: tspO (Cereibacter sphaeroides, UniProt Q9RFC8)
# CREBBP bromodomain: CREB-binding protein, bromodomain (CREBBP, Homo sapiens, UniProt Q92793)
Compound,target,method,Kd [nM]
C=CC(=O)N1CCC(C(=O)N(C)CC(=O)N2CCN(c3nc(-c4cnc(N)nc4C(F)F)nc(N4CCOCC4)n3)CC2)CC1,PIK3CG,competition with immobilised ligand,9.4
CO[C@H]1[C@H](O)[C@@H](CO)OC(O)[C@@H]1O (some centres unmarked),"Nucleolar RNA helicase 2 (Homo sapiens, UniProt Q9NR30)",MST,3980
CCOc1cc(-c2nncn2C)ccc1Nc1ncc2cc(C)nc(NCC(C)(C)C)c2n1,"Mitogen-activated protein kinase kinase kinase 15 (MAP3K15, Homo sapiens, UniProt Q6ZN16)",competition with immobilised ligand,> 10000
CC(C)=CCc1c(O)ccc(C(=O)/C=C/c2ccc(O)cc2)c1O,"Dihydroorotate dehydrogenase (quinone), mitochondrial (DHODH, Homo sapiens, UniProt Q02127)",ITC,1330
C=CC1=C(C)C2=Cc3c(C=C)c(C)c4[n]3[Fe]([Cl])[n]3c(c(C)c(CCC(=O)O)c3=CC3=NC(=C4)C(C)=C3CCC(=O)O)=CC1=N2,tspO,fluorescence,900
Cc1cc(/N=N/c2ccc(S(=O)(=O)O)cc2)cc(C)c1O,CREBBP bromodomain,fluorescence,44000
Nc1nc2c(ncn2[C@@H]2O[C@H](COP(=O)(O)OP(=O)(O)O)[C@@H](OP(=O)(O)OP(=O)(O)O)[C@H]2O)c(=O)[nH]1,"gpmA (Escherichia coli, UniProt P62707)",ITC,52000
C=CC(=O)N1CCC(C(=O)NCC(=O)N2CCN(c3nc(-c4cnc(N)nc4C(F)F)nc(N4CCOCC4)n3)CC2)CC1,PIK3CG,competition with immobilised ligand,1.6
CC1=C(/C=C/C(C)=C/C=C/C(C)=C/C=O)C(C)(C)CCC1,"Cellular retinoic acid-binding protein 2 (CRABP2, Homo sapiens, UniProt P29373, L122E/R112E/R133K)",fluorescence,894
Cc1cc2c(NC(=O)c3cccc(C(=O)O)c3)cccc2nn1,CREBBP bromodomain,competition with immobilised ligand,1100
C=CC1=C(C)c2cc3[nH]c(cc4nc(cc5[nH]c(cc1n2)c(C)c5CCC(=O)O)C(CCC(=O)O)=C4C)c(C)c3C=C,tspO,fluorescence,900
